Screening data deposited in PubChem by several laboratories.
The entries come from a sample that favours hits as a whole.
N-glyco inh: increase of ERlucT glycosylation luciferase signal, primary screen, N-linked glycosylation inhibitor project, D54 ERlucT cells, luminescence, set 2. D54 ERlucT glycosylation luciferase reporter, 24 h; percent of 100 nM tunicamycin response. reporter increase, % at 12.5 µM. 0.23% of 360,000 active;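 active = mean luciferase reporter signal, scaled so untreated is 0 and the glycosylation-blocking control 100, at or above a set limit in every replicate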;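 note: luciferase carries N-glycosylation sites so blocking glycosylation raises the light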
T cell HTS: modulators of CD8 T cell-vesicle binding, primary screen, mouse 2C CD8+ T cells, flow cytometry; 2C CD8+ T cell-vesicle binding; stronger effect = lower value; 0.068% of 330,000 active; response (vesicle binding), % at 7 µM;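 active = response, share of CD8 T cells binding vesicles, and their 90th percentile fluorescence all below set limits, cut at about 80% in these data, passing the limit was not always enough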;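 note: values below 100% mean blocked vesicle binding to the CD8+ T cells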
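Test system: purified 2C TCR transgenic mouse naive CD8+ T cells. Probe or stimulus: QL9-peptide-loaded Drosophila micro-vesicles bearing Ld, ICAM-1 and B7-1. Incubation: binding step 1.5 h, 37 °C, antibody labelling 20 min, ice. Measured by: flow cytometry of vesicle-bound cells.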
ALR inh: inhibitors of human ALR sulfhydryl oxidase, primary screen, biochemical, H2O2 detection, HRP-luminol luminescence, single point; purified ALR, DTT oxidation; inhibition, % (concentration not given with the values); 3.8% of 290,000 active;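 active = mean replicate inhibition above about 79%, with every replicate also reaching it, limit read from the data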
Target sequence (P55789 whole entry, looked up): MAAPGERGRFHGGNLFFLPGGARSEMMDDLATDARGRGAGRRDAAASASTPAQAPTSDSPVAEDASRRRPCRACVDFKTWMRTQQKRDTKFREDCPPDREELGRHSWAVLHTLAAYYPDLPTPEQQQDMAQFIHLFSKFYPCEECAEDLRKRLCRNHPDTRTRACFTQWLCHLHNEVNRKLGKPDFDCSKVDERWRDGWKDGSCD
Numbers stand for hits; 0 = inactive; - = no result given.

SMILES | N-glyco inh | T cell HTS | ALR inh
C=C(C)CSc1nc2sc3c(c2c(=O)n1-c1ccc(C)cc1)CCN(C)C3 | 0 | - | -
Cc1c(C(=O)N2CCCCC2)c(S(=O)(=O)NCc2ccc(N(C)C)cc2)c(C)n1C | 0 | 0 | 98.4
CC(=O)N1c2ccc(S(=O)(=O)N3CCCC(C(=O)N4CCC(C)CC4)C3)cc2CC1C (stereo not given) | 0 | 0 | -
O=C(NNC(=S)NC1CCCCC1)c1ccccc1O | 0 | 0 | 97
COc1cc(/C=C(/NC(=O)c2ccccc2)C(=O)Nc2ccccc2)c([N+](=O)[O-])cc1OC | 0 | 0 | 0
COc1ccc(C(=O)NC(C(=O)OCC(=O)Nc2sccc2C(N)=O)C(C)C)cc1 (stereo not given) | 0 | 0 | 0
COc1ccc(CCNc2c3ccccc3nc3ccccc23)cc1OC | 84.5 | 0 | -
CSc1nsc(SCC(=O)Nc2ccccn2)n1 | 0 | 0 | 0
NC(=O)c1ccsc1NC(=O)COC(=O)C1CCCN1C(=O)c1cccs1 (stereo not given) | - | 0 | 96.7
COc1cc(/C=N/NC(=O)CCN2CCN(c3ccccc3)CC2)cc(OC)c1OC | 0 | 0 | 92.7
CN1C(=O)NC(c2ccc(Cl)cc2)C2=C1CC(C)(C)CC2=O (stereo not given) | 0 | 0 | 94
CN(Cc1c(C(=O)N/N=C/c2ccccc2)nnn1-c1nonc1N)c1ccccc1 | 0 | 0 | 0
CN(C)CCCNc1c2c(nc3ccccc13)CCC2 | 29.8 | 0 | 0
O=C(c1cnn(C(=O)CN2CCCC2=O)c1)c1ccccc1O | 0 | 0 | 0
Cc1oc(-c2ccccc2Cl)nc1CS(=O)CC(=O)NCCCN1CC(C)CC(C)C1 (stereo not given) | 0 | 0 | 89
O=C(/C=C/c1ccc([N+](=O)[O-])cc1)Nc1cccc(S(=O)(=O)NC2=NCCCCC2)c1 | 0 | 0 | 0
COc1cc(/C=N\NC(=O)CNC(=O)C2COc3ccccc3O2)ccc1O (stereo not given) | 0 | 0 | 98.2
CC1(C)Cc2c(C#N)c(NC3CCCCC3)nc(-c3ccco3)c2CO1 | 0 | 0.0 | 0
C[C@@H]1CN([C@@H](C)CO)C(=O)CCCn2nncc2CO[C@H]1CN(C)C(=O)Nc1cccc(Oc2ccccn2)c1 | 0 | - | -
CCn1c(CCCNC(=O)c2cccs2)nc2ccccc21 | 0 | 0 | 98
CCOC(=S)SCC(=O)Nc1nc(-c2ccccc2)cs1 | 0 | 0 | 99
O=C(OCC(=O)N1CCCCC1)c1cc(=O)[nH]c2ccccc12 | 0 | 0 | 0
Cc1ccc2c(c1)c(/C=C/c1cc[n+](C)cc1)c(C)n2C | 0 | 0 | 85
CCc1ccccc1NC(=O)CN(c1ccc(OC)cc1OC)S(=O)(=O)c1ccccc1 | 0 | 0 | 0
Cc1ccc(C(=O)NS(=O)(=O)c2ccc(C)cc2)cc1 | 0 | 0 | 0
SMILES | N-glyco inh | T cell HTS | ALR inh
Cc1ccc(-c2nc(CS(=O)CC(=O)NCc3ccco3)c(C)o2)cc1 (stereo not given) | 0 | 0 | 99
O=C(COc1ccccc1)NNC(=S)NC(=O)c1ccccc1 | 0 | 0 | -
COc1ccc(S(=O)(=O)NCCC(=O)OCC(=O)c2ccc[nH]2)cc1[N+](=O)[O-] | 0 | 0 | -
Cc1cc(O)ccc1NS(=O)(=O)c1ccc2c3c(cccc13)C(=O)N2 | 0 | 0 | 99
COc1cc(OC)cc(C(=O)NCC(=O)OC2CCCCC2=O)c1 (stereo not given) | 0 | 0 | -
CN1C=CC=C/C1=C1\SC(=S)N(CC(=O)O)C1=O | 0 | 0 | 0
COc1ccc(N2CCN(Cc3cc(=O)c(OCC(=O)NC4CCCC4)co3)CC2)cc1 | 0 | 0 | -
Cc1cc(OCC(=O)N2CCC(C(N)=O)CC2)c2c(C)cc(=O)oc2c1 | 0 | 0 | 0
N#C/C(=C\c1cc(O)c(O)c(O)c1)C(N)=O | 0 | 0 | 99
COc1ccccc1N1CCN(c2ccc3c(c2)S(=O)(=O)c2cccc(C(=O)NCC4CC4)c2C3=O)CC1 | 0 | - | -
CC(=O)Oc1ccc(OC(C)=O)c2c1CC1(C)OC1(C)C2 (stereo not given) | 0 | - | -
COc1ccccc1CNC(=O)CCNS(=O)(=O)c1ccc2[nH]c(=O)oc2c1 | 0 | 0 | 0
Cc1oc(-c2cccc(Cl)c2)nc1CS(=O)(=O)CC(=O)NCc1ccco1 | 0 | 0 | 0
CC(=O)N1CCN(CC(=O)Nc2ccc(Cl)c(S(=O)(=O)N(C)C)c2)CC1 | 0 | 0 | 0
CCCn1nc(NS(=O)(=O)c2cccc3nonc23)c2cc3cc(C)ccc3nc21 | 0 | 0 | 0
O=C(c1ccco1)N1CCN(c2ccc(F)cc2)CC1 | 0 | 0 | 0
O=c1[nH]c2ccc(NCc3ccccc3OCc3ccc(Cl)cc3)cc2[nH]1 | 0 | 0 | 0
COc1cccc(N2C(=O)CC(Nc3ccc(N4CCOCC4)cc3)C2=O)c1 (stereo not given) | 0 | 0 | 99
O=C(O)C[C@H]1c2ccccc2S(=O)(=O)N1c1ccccc1 | 0 | 0 | 0
CCOC(=O)c1csc(NC(=O)CSc2nnnn2-c2ccc3c(c2)OCCO3)n1 | 0 | 0 | 0
O=C(O)c1ccc(/C=N/NC(=O)c2ccc3c(c2)OCCO3)cc1 | 0 | 0 | 0
O=C(CSc1nnc2c(n1)[nH]c1ccccc12)Nc1nncs1 | 0 | 0 | -
COc1ccc(CNC(=S)Nc2ccc3nc(N4CCOCC4)cc(C)c3c2)cc1 | 0 | 0 | 98.8
Cc1ccc(C(=O)OCC(=O)Nc2ccccc2N2CCOCC2)cc1 | 0 | 0 | 92
O=S1(=O)C=C(Sc2nnc(-c3ccccc3)o2)c2ccccc21 | 0 | - | 78.4
SMILES | N-glyco inh | T cell HTS | ALR inh
CCc1nnc(NC(=O)CSc2nc3[nH]c(=O)cc(O)c3s2)s1 | 0 | 0 | 99
Cn1nc(C(F)(F)F)c(/C=N/OC(=O)c2ccccc2)c1Sc1ccc(Cl)cc1 | 0 | 0 | 0
Cc1ccc(C(=O)NCCc2nnc3ccc(SCC(=O)Nc4nnc(C)s4)nn23)cc1 | 0 | - | -
COc1ccc(S(=O)(=O)Nc2ccccc2)cc1 | 0 | 0 | 0
COc1ccc(CC(=O)NCc2ccc3c(c2)OCO3)cc1 | 0 | 0 | 0
COc1cccc(C(=O)O)c1OS(=O)(=O)c1ccc(C)cc1 | 0 | - | -
CC(CNC(=O)CN1C(=O)COc2ccc(S(=O)(=O)N3CCCCC3)cc21)c1ccccc1 (stereo not given) | 0 | 0 | 0
COC(=O)C1=C(C)Nc2[nH]c(=S)[nH]c(=O)c2C1c1ccc(O)cc1 (stereo not given) | 0 | 0 | 0
COc1ccc(Br)cc1CN1CCC(N2CCCC2)CC1 | 0 | 0 | 0
CC(C)C(C(=O)Nc1nccs1)N1C(=O)c2ccccc2C1=O (stereo not given) | 0 | 0 | 0
O=c1[nH]c(/C=C/c2ccccc2F)nc2ccccc12 | 0 | 0 | 0
COCCN1C(=O)CCC1(C)C(=O)NC(C)(C)C (stereo not given) | 0 | - | -
CC1Cc2cc(-c3csc(N)n3)ccc2O1 (stereo not given) | 0 | 0 | -
CN(C)CCCN=c1cc(-c2ccccc2)oc2ccc(Cl)cc12 | 0 | - | -
Cc1nc(NC(=O)c2ccccc2)sc1C | 0 | 0 | 0
CN(C(=O)CSc1cc(C(=O)c2nccn2C)c2ccccc2n1)c1ccccc1 | 0 | 0 | 0
COc1ccc(F)cc1C1=CC(=O)C[C@H](c2ccc3c(c2)OCO3)C1 | 30 | 0 | 0
